Here are results for 38 compounds from ChEMBL document CHEMBL1138681, “Identification of structurally diverse growth hormone secretagogue agonists by virtual screening and structure-activity relationship analysis of 2-formylaminoacetamide derivatives” (J Med Chem, 2004).

Assay [1] concerns the target T1, Growth hormone secretagogue receptor type 1 (Homo sapiens, UniProt Q92847). Description: Tested for growth hormone secretagogue activity in A93 cell line using a calcium flux assay at 10 uM (Relative to compound T1). Format: functional, cell-based. Background: Calcium flux is commonly read through the fluorescence of an indicator in the cells.
Assay [2] has as its target T1, Growth hormone secretagogue receptor type 1. In words: Binding affinity for human growth hormone secretagogue receptor was determined using [125I]ghrelin. The procedure, abridged:
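Competition binding with (125I)ghrelin (human) at the GHS receptor, run by a contract laboratory following published methods. Ki values were derived from binding curves.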

The target is the same in assay [3]. Description: Tested for growth hormone secretagogue activity in A93 cell line using a calcium flux assay at 10 uM (Relative to compound T1); NA means not active. The class given is functional, cell-based.
For assay [4] the target is unchanged. Description: Binding affinity for human growth hormone secretagogue receptor using [125I]ghrelin; NA means not active. The procedure, abridged:
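Radioligand displacement with (125I)ghrelin (human) at GHS receptor, run by a contract lab following published methods; Ki values reported; binding curves in supplement.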

Structures are written as SMILES. Active and inactive are the calls of the source. No cut-off for these calls is given here.

T1 sequence (Q92847 whole entry): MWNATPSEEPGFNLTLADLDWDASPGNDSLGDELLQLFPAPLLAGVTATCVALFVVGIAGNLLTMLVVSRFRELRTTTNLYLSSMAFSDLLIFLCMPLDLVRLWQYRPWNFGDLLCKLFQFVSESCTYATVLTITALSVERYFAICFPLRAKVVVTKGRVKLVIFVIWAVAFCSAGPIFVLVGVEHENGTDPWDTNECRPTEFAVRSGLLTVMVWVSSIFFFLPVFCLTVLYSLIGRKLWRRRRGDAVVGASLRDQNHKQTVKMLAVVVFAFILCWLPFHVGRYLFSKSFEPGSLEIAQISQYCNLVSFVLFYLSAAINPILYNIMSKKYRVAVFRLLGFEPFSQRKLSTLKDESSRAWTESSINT

As a reminder, the Ki is the dissociation constant of the complex between target and ligand, obtained from inhibition or displacement. Read a low Ki as a stronger hold on the target. Take `CCN(CC)CCCN(C(=O)CCN1CCCc2ccccc21)C(C(=O)NC1CCCCC1)c1ccc(F)cc1` (stereo unspecified): the Activity in assay [1] came to 0.31. In assay [2], the Ki came out at 2030 nM.

In the case of `CCOc1ccc(C(C(=O)NC2CCCCC2)N(CCCN(CC)CC)C(=O)c2ccc(-c3ccccc3)[nH]2)cc1` (stereo unspecified), the outcome in assay [3] was inactive.

In general, IC50 refers to the concentration at which inhibition is half-maximal. A low value points to inhibition by little substance. As for `CCN(CC)CCN1C(=O)[C@@](O)(c2ccccc2Cl)c2c1cc(C(N)=O)cc2C(F)(F)F`, the concentration for half-maximal inhibition (IC50) in assay [2] came out at 1.2 nM. This counts as single-digit nanomolar.

On to `CCN(CC)CCCN(C(=O)c1ccc(-c2ccccc2)[nH]1)C(C(=O)NC1CCCCC1)c1cccs1` (stereo unspecified), for which the result in assay [3] was inactive.

As to `COc1ccc(CN(C(=O)c2ccc(-c3ccccc3)[nH]2)C(C)C(=O)NC2CCCCC2)cc1` (stereo unspecified), the outcome in assay [3] was inactive.

Take `Cc1ccc(CC(C(=O)NC2CCCCC2)N(Cc2ccccc2)C(=O)c2ccc(-c3ccccc3)[nH]2)o1` (stereo unspecified): the result in assay [3] was inactive.

As for `CCN(CC)CCCN(C(=O)c1ccc(-c2ccccc2)[nH]1)C(C(=O)NC1CCCCC1)c1ccco1` (stereo unspecified), the result in assay [3] was inactive.

Take `CCN(CC)CCCN(C(=O)c1ccc(-c2ccccc2)[nH]1)C(C(=O)NC1CCCCC1)c1cc(OC)c(OC)c(OC)c1` (stereo unspecified): the result in assay [3] was inactive.

With `CCN(CC)CCCN(C(=O)c1ccc(-c2ccccc2)[nH]1)C(C(=O)NC1CCCCC1)c1ccc(C)cc1` (stereo unspecified), the outcome in assay [3] was inactive.

On to `CCC(C(=O)NC1CCCCC1)N(CCCN(CC)CC)C(=O)c1ccc(-c2ccccc2)[nH]1` (stereo unspecified), for which the Activity in assay [1] turned out to be 1.23. In assay [2], this compound yielded a Ki of 220 nM.

`CCN(CC)CCN(C(=O)c1ccc(-c2ccccc2)[nH]1)C(C(=O)NC1CCCCC1)c1c[nH]c2ccccc12` (stereo unspecified): in assay [3], the outcome was inactive.

`CCOC(=O)CN(C(=O)c1ccc(-c2ccccc2)[nH]1)C(C)C(=O)NC1CCCCC1` (stereo unspecified): the result in assay [3] was inactive.

Consider `CCN(CC)CCCN(C(=O)c1ccc(-c2ccccc2)[nH]1)C(C)C(=O)NC1CCCCC1` (stereo unspecified), for which the Activity in assay [1] is 0.96. The Ki in assay [2] was found to be 1920 nM.

Regarding `CCN(CC)CCCN(C(=O)c1ccc(-c2ccccc2)[nH]1)C(C(=O)NC1CCCCC1)c1ccc(O)cc1` (stereo unspecified), the Activity in assay [1] came to 0.52. The Ki in assay [2] is 1320 nM.

Consider `CCN(CC)CCCN(C(=O)c1ccc(-c2ccccc2)[nH]1)C(C(=O)NC1CCCCC1)c1ccncc1` (stereo unspecified), for which, in assay [1], the Activity was found to be 1.16. The compound also showed a Ki in assay [2] of 910 nM.

Take `O=C(NC1CCCCC1)C(c1ccc(F)cc1)N(CCN1CCOCC1)C(=O)c1ccc(-c2ccccc2)[nH]1` (stereo unspecified): in assay [3], the result was inactive.

Take `CCN(CC)CCCN(C(=O)c1snc(C(N)=O)c1N)C(C(=O)NC1CCCCC1)c1ccc(F)cc1` (stereo unspecified): the result in assay [3] was inactive.

With `O=C(NC1CCCC1)C(c1ccncc1)N(C(=O)c1ccc(-c2ccccc2)[nH]1)c1ccccc1` (stereo unspecified), the outcome in assay [3] was inactive.

Turning to `Cc1ccc(CC(C(=O)NC2CCCCC2)N(C(=O)c2ccc(-c3ccccc3)[nH]2)C2CCCC2)o1` (stereo unspecified), the result in assay [3] was inactive.

Take `O=C(NC1CCCCC1)C(c1ccc(F)cc1)N(C(=O)c1ccc(-c2ccccc2)[nH]1)C1CCCCC1` (stereo unspecified): the outcome in assay [3] was inactive.

Take `CCN(CC)CCN(C(=O)c1ccc(CN2CCCCC2)o1)C(C(=O)NC1CCCCC1)c1ccc(N(C)C)cc1` (stereo unspecified): the result in assay [3] was inactive.

`O=C(NC1CCCC1)C(c1ccncc1)N(CCCN1CCOCC1)C(=O)c1ccc(-c2ccccc2)[nH]1` (stereo unspecified): in assay [3], the outcome was inactive.

Turning to `CCN(CC)CCCN(C(=O)c1ccc(-c2ccccc2)[nH]1)C(Cc1ccc(C)o1)C(=O)NC1CCCCC1` (stereo unspecified), the Activity in assay [1] was determined as 0.28. The compound also gave a Ki in assay [2] of 1170 nM.

Regarding `CCN(CC)CCN(C(=O)c1ccc(CN2CCCCC2)o1)C(C(=O)NC1CCCCC1)c1ccc(F)cc1` (stereo unspecified), the Ki entry in assay [4] was “Not Active”.

For the compound `CCN(CC)CCCN(C(=O)Cn1nnc(-c2ccc(OC)c(OC)c2)n1)C(C(=O)NC1CCCCC1)c1ccc(F)cc1` (stereo unspecified), the result in assay [3] was inactive.

As to `O=C(NC1CCCCC1)C(c1ccc(F)cc1)N(CCCN1CCOCC1)C(=O)c1ccc(CN2CCOCC2)o1` (stereo unspecified), the result in assay [3] was inactive.

As to `CCN(CC)CCCN(C(=O)c1ccc(-c2ccccc2)[nH]1)C(C)C(=O)NC(C)(C)C` (stereo unspecified), the Activity in assay [1] is 0.38. In assay [2], this compound registered an inhibitory constant (Ki) of 1180 nM.

Turning to `CCN(CC)CCCN(C(=O)c1ccc(-c2ccccc2)[nH]1)C(C(=O)NC1CCCCC1)c1ccc(OC)c(OC)c1` (stereo unspecified), the Activity in assay [1] came out at 0.32. The inhibitory constant (Ki) in assay [2] was found to be 2630 nM.

For `CCN(CC)CCCN(C(=O)c1ccc(-c2ccccc2)[nH]1)C(C(=O)NC1CCCCC1)c1cc(OC)ccc1OC` (stereo unspecified), in assay [3], the outcome was inactive.

For the compound `CCCCC(C(=O)NC1CCCCC1)N(CCCN(CC)CC)C(=O)c1ccc(-c2ccccc2)[nH]1` (stereo unspecified), in assay [1], the Activity is 1.6. In assay [2], this compound had a Ki of 280 nM.

As to `O=C(NC1CCCCC1)C(c1ccc(F)cc1)N(CCCN1CCOCC1)C(=O)c1ccc(-c2ccccc2)[nH]1` (stereo unspecified), the Ki entry in assay [4] is “Not Active”.

Regarding `CC(C)(C)NC(=O)C(c1ccc(F)cc1)N(CCCN1CCOCC1)C(=O)c1ccc(-c2ccccc2)[nH]1` (stereo unspecified), in assay [4], the Ki result is “Not Active”.

Regarding `O=C(NC1CCCCC1)C(c1ccc(F)cc1)N(C(=O)c1ccc(-c2ccccc2)[nH]1)c1ccccc1` (stereo unspecified), the result in assay [3] was inactive.

With `COc1ccc(CN(C(=O)c2ccc(-c3ccccc3)[nH]2)C(C(=O)NC2CCCCC2)c2ccc(F)cc2)cc1` (stereo unspecified), the result in assay [3] was inactive.

On to `CCN(CC)CCCN(C(=O)c1ccc(-c2ccccc2)[nH]1)C(C(=O)NCc1ccc(F)cc1)c1ccc(F)cc1` (stereo unspecified), for which the Activity in assay [1] worked out at 0.45. Also, the Ki in assay [2] was 1150 nM.

With `CCCC(C(=O)NC1CCCCC1)N(CCCN(CC)CC)C(=O)c1ccc(-c2ccccc2)[nH]1` (stereo unspecified), the Activity in assay [1] was 1.37. The affinity in assay [2] corresponds to a Ki of 870 nM.

With `CCN(CC)CCN(C(=O)c1ccc(-c2ccccc2)[nH]1)C(C(=O)NC1CCCCC1)c1ccc(F)cc1` (stereo unspecified), the Activity in assay [1] was 0.24. Further, in assay [2], the Ki turned out to be 1370 nM.

In the case of `CCN(CC)CCCN(C(=O)c1ccc(-c2ccccc2)[nH]1)C(C(=O)NC1CCCCC1)c1ccc(F)cc1` (stereo unspecified), the Activity in assay [1] turned out to be 0.57. Besides, in assay [2], the inhibition constant Ki is 1290 nM.
